Test results published in ChEMBL document CHEMBL4014339, “Discovery of 1,4-Benzodiazepine-2,5-dione (BZD) Derivatives as Dual Nucleotide Binding Oligomerization Domain Containing 1/2 (NOD1/NOD2) Antagonists Sensitizing Paclitaxel (PTX) To Suppress Lewis Lung Carcinoma (LLC) Growth in Vivo” (J Med Chem, 2017).
Calls of active or inactive are those of the source.

Key:
[1] = target: T1, Nucleotide-binding oligomerization domain-containing protein 2 (Homo sapiens, UniProt Q9HC29); test: Inhibition of NOD2 in human PBMC-derived macrophages assessed as reduction in MDP-stimulated RIP2 phosphorylation at 1 to 10 uM preincubated for 1 hr followed by MDP stimulation for 1 hr by Western blot analysis
[2] = target: T2, Nucleotide-binding oligomerization domain-containing protein 1 (Homo sapiens) (UniProt Q9Y239); test: Inhibition of NOD1 in human THP1 cells assessed as reduction of C12-iE-DAP-mediated decrease in IkBalpha levels at 1 to 10 uM preincubated for 1 hr followed by C12-iE-DAP addition measured after 45 mins by Western blot analysis; type: cell-based
T2 sequence (whole entry): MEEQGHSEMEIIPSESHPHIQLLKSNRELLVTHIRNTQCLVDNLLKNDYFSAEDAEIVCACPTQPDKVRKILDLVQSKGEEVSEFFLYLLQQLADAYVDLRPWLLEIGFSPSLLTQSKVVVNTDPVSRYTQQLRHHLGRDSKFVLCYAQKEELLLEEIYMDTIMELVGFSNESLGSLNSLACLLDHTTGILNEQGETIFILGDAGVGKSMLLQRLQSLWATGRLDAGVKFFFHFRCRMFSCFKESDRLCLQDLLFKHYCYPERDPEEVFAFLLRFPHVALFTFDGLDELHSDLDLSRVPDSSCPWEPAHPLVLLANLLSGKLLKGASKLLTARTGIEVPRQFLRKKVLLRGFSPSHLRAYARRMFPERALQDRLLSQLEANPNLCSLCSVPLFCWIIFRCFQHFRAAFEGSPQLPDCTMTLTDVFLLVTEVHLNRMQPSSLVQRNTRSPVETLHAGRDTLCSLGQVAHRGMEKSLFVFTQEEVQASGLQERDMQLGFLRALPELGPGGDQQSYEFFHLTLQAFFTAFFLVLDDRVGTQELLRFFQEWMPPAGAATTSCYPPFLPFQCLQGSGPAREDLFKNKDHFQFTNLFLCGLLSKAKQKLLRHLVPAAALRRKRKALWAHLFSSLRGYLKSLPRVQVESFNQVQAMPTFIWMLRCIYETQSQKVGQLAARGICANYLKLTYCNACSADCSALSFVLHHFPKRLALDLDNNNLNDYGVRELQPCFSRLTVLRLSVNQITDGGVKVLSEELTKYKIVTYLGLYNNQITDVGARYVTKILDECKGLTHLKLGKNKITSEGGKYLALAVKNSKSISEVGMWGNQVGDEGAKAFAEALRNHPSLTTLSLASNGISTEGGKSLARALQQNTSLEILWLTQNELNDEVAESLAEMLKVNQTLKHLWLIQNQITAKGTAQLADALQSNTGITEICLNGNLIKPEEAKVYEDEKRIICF
How it was run: (§1)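 PMA (20 ng/mL, 48 h)-differentiated THP1 macrophages rested 24 h in PMA-free medium, serum-starved (0.1% FBS) overnight, pretreated 1 h with compound, stimulated 45 min with C12-iE-DAP 50 ng/mL. Lysates run on 8% SDS-PAGE, immunoblotted for phospho and total RIP2, p38, JNK, ERK and IκBα.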

[3] = target: Toll-like receptor 2 (Homo sapiens) (UniProt O60603); test: Inhibition of human TLR2 expressed in HEK-Blue cells assessed as reduction in Pam3CSK4-stimulated SEAP release preincubated for 3 hrs followed by Pam3CSK4 addition measured after 20 hrs by spectrophotometric analysis; type: cell-based
[4] = target: T2, Nucleotide-binding oligomerization domain-containing protein 1 (Homo sapiens); test: Inhibition of NOD1 in human PBMC-derived macrophages assessed as reduction in C12-iE-DAP-stimulated TNFalpha mRNA expression preincubated for 1 hr followed by C12-iE-DAP stimulation for 90 mins by RT-qPCR analysis
How it was run: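 Human CD14+ monocytes from donor PBMC, differentiated 7 days with M-CSF 20 ng/mL to macrophages; 1.0 × 10^6 cells pretreated 1 h with compound (final 0.1% DMSO), then C12-iE-DAP 500 ng/mL or MDP 5 μg/mL for 90 min. IL-6/TNF-α mRNA by qRT-PCR, normalized to GAPDH; stimulated response set to 100%.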

[5] = target: T2, Nucleotide-binding oligomerization domain-containing protein 1 (Homo sapiens); test: Inhibition of NOD1 in human PBMC-derived macrophages assessed as reduction in C12-iE-DAP-stimulated ERK phosphorylation at 1 to 10 uM preincubated for 1 hr followed by C12-iE-DAP stimulation for 45 mins by Western blot analysis
[6] = target: T2, Nucleotide-binding oligomerization domain-containing protein 1 (Homo sapiens); test: Inhibition of NOD1 in human PBMC-derived macrophages assessed as reduction in C12-iE-DAP-stimulated JNK phosphorylation at 1 to 10 uM preincubated for 1 hr followed by C12-iE-DAP stimulation for 45 mins by Western blot analysis
[7] = target: T2, Nucleotide-binding oligomerization domain-containing protein 1 (Homo sapiens); test: Inhibition of human NOD1 expressed in HEK293 cells assessed as reduction in C12-iE-DAP-stimulated IL8 secretion preincubated with compound followed by C12-iE-DAP stimulation measured after 24 hrs by ELISA; type: cell-based
[8] = target: T2, Nucleotide-binding oligomerization domain-containing protein 1 (Homo sapiens); test: Inhibition of NOD1 in human PBMC-derived macrophages assessed as reduction in C12-iE-DAP-stimulated RIP2 phosphorylation at 1 to 10 uM preincubated for 1 hr followed by C12-iE-DAP stimulation for 45 mins by Western blot analysis
[9] = system: Lewis lung carcinoma cell line; test: Potentiation of paclitaxel-mediated antitumor activity against mouse LLC cells implanted in C57BL/6 mouse assessed as tumor weight inhibition at 20 mg/kg, iv administered daily measured 11 days after tumor implantation (reference value: 34.54 %); type: functional; settings: 264 h, read-out: TGI
[10] = target: T2, Nucleotide-binding oligomerization domain-containing protein 1 (Homo sapiens); test: Inhibition of NOD1 in human PBMC-derived macrophages assessed as reduction in C12-iE-DAP-stimulated p38 phosphorylation at 1 to 10 uM preincubated for 1 hr followed by C12-iE-DAP stimulation for 45 mins by Western blot analysis
[11] = target: T2, Nucleotide-binding oligomerization domain-containing protein 1 (Homo sapiens); test: Inhibition of NOD1 in human THP1 cells assessed as suppression of C12-iE-DAP-stimulated JNK phosphorylation at 1 to 10 uM preincubated for 1 hr followed by C12-iE-DAP stimulation after 45 mins by Western blot analysis; type: cell-based
How it was run: as §1

[12] = target: Tumor necrosis factor (Homo sapiens) (UniProt P01375); test: Inhibition of recombinant human TNFalpha expressed in HEK-Blue cells assessed as reduction in SEAP release preincubated for 3 hrs measured after 20 hrs by spectrophotometric analysis; type: cell-based
[13] = target: Toll-like receptor 4 (Homo sapiens) (UniProt O00206); test: Inhibition of human TLR4 expressed in HEK-Blue cells assessed as reduction in LPS-EK-stimulated SEAP release preincubated for 3 hrs followed by LPS-EK addition measured after 20 hrs by spectrophotometric analysis; type: cell-based
[14] = system: Lewis lung carcinoma cell line; test: Antitumor activity against mouse LLC cells implanted in C57BL/6 mouse assessed as tumor weight inhibition at 20 mg/kg, iv administered daily measured 11 days after tumor implantation; type: functional, organism-based
[15] = target: T1, Nucleotide-binding oligomerization domain-containing protein 2; test: Inhibition of NOD2 in human PBMC-derived macrophages assessed as reduction in MDP-stimulated JNK phosphorylation at 1 to 10 uM preincubated for 1 hr followed by MDP stimulation for 1 hr by Western blot analysis

T1 sequence (Q9HC29 whole entry, the tested form may be a part): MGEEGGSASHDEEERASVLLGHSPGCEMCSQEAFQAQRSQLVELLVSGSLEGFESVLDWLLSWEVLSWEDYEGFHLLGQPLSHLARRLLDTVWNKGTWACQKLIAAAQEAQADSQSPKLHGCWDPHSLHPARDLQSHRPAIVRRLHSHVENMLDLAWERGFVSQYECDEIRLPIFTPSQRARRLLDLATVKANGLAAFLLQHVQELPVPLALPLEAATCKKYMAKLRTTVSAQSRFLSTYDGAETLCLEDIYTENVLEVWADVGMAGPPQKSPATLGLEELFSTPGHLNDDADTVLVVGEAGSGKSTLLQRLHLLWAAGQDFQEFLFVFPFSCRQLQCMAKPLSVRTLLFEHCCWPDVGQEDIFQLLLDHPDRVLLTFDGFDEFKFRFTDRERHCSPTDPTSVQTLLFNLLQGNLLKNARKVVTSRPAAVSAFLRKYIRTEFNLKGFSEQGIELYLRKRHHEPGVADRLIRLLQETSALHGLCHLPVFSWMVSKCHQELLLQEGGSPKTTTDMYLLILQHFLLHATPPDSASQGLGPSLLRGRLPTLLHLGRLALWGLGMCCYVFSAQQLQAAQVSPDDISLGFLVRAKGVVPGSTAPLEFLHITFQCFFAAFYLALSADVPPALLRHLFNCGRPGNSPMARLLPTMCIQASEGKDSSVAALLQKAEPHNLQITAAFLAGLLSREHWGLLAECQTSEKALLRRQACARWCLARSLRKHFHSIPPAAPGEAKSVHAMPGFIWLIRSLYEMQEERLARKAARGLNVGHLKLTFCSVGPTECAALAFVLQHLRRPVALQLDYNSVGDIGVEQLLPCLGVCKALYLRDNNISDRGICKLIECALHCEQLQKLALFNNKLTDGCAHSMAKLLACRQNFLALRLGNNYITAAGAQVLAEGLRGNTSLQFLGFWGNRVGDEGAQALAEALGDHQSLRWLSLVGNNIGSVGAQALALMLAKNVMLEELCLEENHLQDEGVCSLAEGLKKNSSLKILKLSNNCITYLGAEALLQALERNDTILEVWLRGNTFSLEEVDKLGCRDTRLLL
Chain of Tumor necrosis factor (Homo sapiens) (P01375 whole entry): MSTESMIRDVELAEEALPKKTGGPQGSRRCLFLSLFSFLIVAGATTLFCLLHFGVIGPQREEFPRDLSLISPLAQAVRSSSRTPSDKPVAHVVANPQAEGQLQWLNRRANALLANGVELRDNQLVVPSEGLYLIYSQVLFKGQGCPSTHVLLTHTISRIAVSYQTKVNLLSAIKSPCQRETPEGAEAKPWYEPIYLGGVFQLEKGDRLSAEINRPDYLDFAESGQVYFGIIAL
Chain of Toll-like receptor 4 (Homo sapiens) (O00206 whole entry): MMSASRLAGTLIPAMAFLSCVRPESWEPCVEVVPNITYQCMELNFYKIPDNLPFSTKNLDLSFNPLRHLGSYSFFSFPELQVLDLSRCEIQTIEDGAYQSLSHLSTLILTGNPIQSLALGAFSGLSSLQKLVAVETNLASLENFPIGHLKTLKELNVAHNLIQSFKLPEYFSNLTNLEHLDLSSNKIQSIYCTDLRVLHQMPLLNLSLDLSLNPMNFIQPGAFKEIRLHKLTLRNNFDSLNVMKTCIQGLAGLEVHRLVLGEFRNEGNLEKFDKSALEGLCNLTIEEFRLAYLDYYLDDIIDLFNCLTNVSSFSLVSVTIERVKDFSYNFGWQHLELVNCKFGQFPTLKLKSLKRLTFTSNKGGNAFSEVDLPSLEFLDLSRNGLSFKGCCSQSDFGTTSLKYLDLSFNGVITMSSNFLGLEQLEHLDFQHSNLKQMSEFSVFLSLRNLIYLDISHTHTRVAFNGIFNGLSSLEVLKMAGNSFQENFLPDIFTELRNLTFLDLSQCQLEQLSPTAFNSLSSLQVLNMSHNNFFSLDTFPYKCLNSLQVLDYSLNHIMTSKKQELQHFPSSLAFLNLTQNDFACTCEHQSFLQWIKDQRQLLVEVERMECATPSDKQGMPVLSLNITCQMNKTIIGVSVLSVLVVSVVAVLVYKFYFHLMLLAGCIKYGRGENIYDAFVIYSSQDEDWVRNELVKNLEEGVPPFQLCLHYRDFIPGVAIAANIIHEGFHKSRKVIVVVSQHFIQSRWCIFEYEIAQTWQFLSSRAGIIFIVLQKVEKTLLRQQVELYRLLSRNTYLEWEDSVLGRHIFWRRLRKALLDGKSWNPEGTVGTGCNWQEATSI
Chain of Toll-like receptor 2 (Homo sapiens) (O60603 whole entry, the tested form may be a part): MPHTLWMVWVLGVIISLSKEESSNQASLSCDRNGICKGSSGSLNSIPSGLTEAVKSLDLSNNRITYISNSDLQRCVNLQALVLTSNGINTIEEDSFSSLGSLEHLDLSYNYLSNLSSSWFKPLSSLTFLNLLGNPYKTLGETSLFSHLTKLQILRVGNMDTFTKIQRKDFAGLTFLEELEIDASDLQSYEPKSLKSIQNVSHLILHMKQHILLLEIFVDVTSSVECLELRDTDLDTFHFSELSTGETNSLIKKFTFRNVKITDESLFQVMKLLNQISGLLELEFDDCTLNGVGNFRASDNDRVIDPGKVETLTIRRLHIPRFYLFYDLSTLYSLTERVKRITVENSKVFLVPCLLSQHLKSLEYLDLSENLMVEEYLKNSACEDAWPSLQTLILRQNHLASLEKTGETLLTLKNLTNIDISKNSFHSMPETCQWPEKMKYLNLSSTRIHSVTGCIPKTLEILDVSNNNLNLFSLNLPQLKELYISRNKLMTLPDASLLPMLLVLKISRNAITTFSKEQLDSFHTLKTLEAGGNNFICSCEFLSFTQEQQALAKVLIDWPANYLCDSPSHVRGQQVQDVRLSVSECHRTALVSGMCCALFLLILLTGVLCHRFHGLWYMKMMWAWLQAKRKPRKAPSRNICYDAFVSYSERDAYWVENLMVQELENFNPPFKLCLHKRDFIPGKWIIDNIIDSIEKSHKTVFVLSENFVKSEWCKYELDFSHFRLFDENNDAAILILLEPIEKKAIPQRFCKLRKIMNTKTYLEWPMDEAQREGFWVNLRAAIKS

CCCNC(=O)CC[C@H]1NC(=O)c2cc(Oc3cccc(N(C)C)c3)c(NC(=O)COCc3ccccc3)cc2NC1=O
67.3%: inhibition in vivo at 20 mg/kg [9]
active: inhibition [1] | inhibition [2] | inhibition [4] Dose-dependent effect | inhibition [5] | inhibition [6] | inhibition [7] Dose-dependent effect | inhibition [8] | inhibition [10] | inhibition [11] | inhibition [15]
inactive: inhibition [3] | inhibition [12] | inhibition [13] | TGI [14]
